Results from PubChem BioAssay AID488972 (Southern Research Specialized Biocontainment Screening …, 2010).
Active and inactive are the calls of the source.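 How the source made its calls: active means compounds blocking at least half of the virus-caused cell damage; inactive means the rest.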

What follows are compounds tested on HEp-2 RSV Long CPE, luminescence viability (assay: RSV cytopathic effect inhibition in HEp-2 cells, dose response, cell-based, RSV Long, luminescence viability, purified and synthesized compounds (AID 488972)).
Method in brief: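 system = HEp-2 cells infected with RSV strain Long | compound = 8-point twofold series, 50 to 0.39 µM final, 0.5% DMSO | timing = 6 days at 37 °C | detection = luminescence-based measurement of viral cytopathic effect | evaluation = % CPE inhibition and constrained 4-parameter IC50 | benchmarks = cell-only and virus-only wells | repeats = triplicate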
With `CC(C)(C)c1csc(NC(=O)c2cccnc2)n1` the IC50 was > 50 µM (inactive).
For `Cc1ccc(NC(=O)C2CCCN2C(=O)c2ccccc2)c(C)c1` (stereo unspecified), the IC50 was > 50 µM (inactive).
For `Cc1ccc(NC(=O)CN(C)S(=O)(=O)c2cccc3cccnc23)c(C)c1`, the IC50 was > 50 µM (inactive).
`Cc1ccc(NC(=O)C2CCCN2Cc2ccccc2)c(C)c1` (stereo unspecified) was tested, and the IC50 was > 50 µM (inactive).
For `CSc1ncccc1C(=O)Nc1nc(C(C)(C)C)cs1`, the IC50 was 16.2 µM.
In the case of `Cc1ccc(NC(=O)C2CCCN2S(=O)(=O)c2ccc3ncccc3c2)c(C)c1` (stereo unspecified), the IC50 is reported as > 50 µM (inactive).
`Cc1ccc(NC(=O)[C@H]2CCCN2S(=O)(=O)c2cccc3cccnc23)c(C)c1` was tested, and the IC50 was > 50 µM (inactive).
`Cc1ccc(NC(=O)C2CCCN2S(=O)(=O)c2cccc3cnccc23)c(C)c1` (stereo unspecified) was tested, and the IC50 was > 50 µM (inactive).
`Cc1ccc(NC(=O)CNS(=O)(=O)c2cccc3cccnc23)c(C)c1` was tested, and the IC50 was > 50 µM (inactive).
In the case of `CSc1ncccc1C(=O)Nc1nc(C)cs1`, the IC50 is reported as > 50 µM (inactive).
For `Cc1ccc(NC(=O)C2CCCN2S(=O)(=O)c2cccc3ccccc23)c(C)c1` (stereo unspecified), the IC50 was > 50 µM (inactive).
For `O=C(Nc1ccc(C(F)(F)F)cc1[N+](=O)[O-])O[C@H]1[C@H](Cc2ccccc2)NS(=O)(=O)[C@H]2C[C@@H]3C=C[C@]12O3`, the IC50 was > 50 µM (inactive).
`Cc1ccc(NC(=O)C2CCCN2S(=O)(=O)c2ccccc2)c(C)c1` (stereo unspecified) was tested, and the IC50 was > 50 µM (inactive).
Work on `Cc1ccc(NC(=O)C2CCCN2S(=O)(=O)c2cccc3cccnc23)c(C)c1` (stereo unspecified) yielded an IC50 of 13.2 µM.
`Cc1ccc(NC(=O)[C@@H]2CCCN2S(=O)(=O)c2cccc3cccnc23)c(C)c1` was tested, and the IC50 was 7.81 µM.
For `Cc1csc(NC(=O)c2cccnc2)n1`, the IC50 was > 50 µM (inactive).
With `Cc1ccc(NC(=O)C2CCCN2C(=O)c2cccc3cccnc23)c(C)c1` (stereo unspecified) the IC50 was > 50 µM (inactive).
With `Cc1ccc(NC(=O)C2CCCN2S(=O)(=O)c2cccc3cc(C)cnc23)c(C)c1` (stereo unspecified) the IC50 was > 50 µM (inactive).
`Cc1ccc(NC(=O)C(C)NS(=O)(=O)c2cccc3cccnc23)c(C)c1` (stereo unspecified) was tested, and the IC50 was > 50 µM (inactive).
`Cc1ccc(NC(=O)C2CCCN2Cc2cccc3cccnc23)c(C)c1` (stereo unspecified) was tested, and the IC50 was > 50 µM (inactive).
For `Cc1ccc(NC(=O)C2CCCN2S(C)(=O)=O)c(C)c1` (stereo unspecified), the IC50 was > 50 µM (inactive).
